Test results: ChEMBL document CHEMBL3046679, “Design, synthesis, and biological activities of arylmethylamine substituted chlorotriazine and methylthiotriazine compounds” (J Agric Food Chem, 2011)
Active and inactive are the calls of the source. The calls are words filed in the database; no cut-off is given here.

Legend:
Puccinia triticina [1] = experiment: Fungicidal activity against Puccinia triticina assessed as inhibition of disease development in compound treated leaf pieces at 200 ppm relative to untreated control (wheat-curative); format: functional
Method in brief: (§1)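 Curative wheat leaf-piece test against Puccinia triticina. Leaf pieces inoculated with spores first, then treated with formulated compound at 200, 60 or 20 ppm. Disease scored 3–9 days after inoculation as percent inhibition versus untreated controls. Values are the mean across replicates.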

Puccinia triticina [2] = experiment: Fungicidal activity against Puccinia triticina assessed as inhibition of disease development in compound treated leaf pieces at 200 ppm relative to untreated control (wheat-preventative); format: functional
Method in brief: (§2)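 Preventative leaf-piece test on host tissue (tomato, vine, wheat or barley). Formulated compound applied at 200, 60 and 20 ppm before spore inoculation. Disease scored 3–9 days after inoculation, depending on the pathogen, as percent inhibition of disease development versus untreated controls. Values are the mean across replicates.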

[3] = tested on: Blumeria graminis f. sp. tritici; experiment: Fungicidal activity against Blumeria graminis f. sp. tritici assessed as inhibition of disease development in compound treated leaf pieces at 200 ppm relative to untreated control (wheat-preventative); format: functional
Plasmopara viticola [4] = experiment: Fungicidal activity against Plasmopara viticola assessed as inhibition of disease development in compound treated leaf pieces at 200 ppm relative to untreated control (grapevine-preventative); format: functional; method in brief: as §2
Phytophthora infestans [5] = experiment: Fungicidal activity against Phytophthora infestans assessed as inhibition of disease development in compound treated leaf pieces at 200 ppm relative to untreated control (tomato-preventative); format: functional; method in brief: as §2
Uromyces viciae-fabae = experiment: Fungicidal activity against Uromyces viciae-fabae assessed as inhibition of mycelia growth at 100 ppm; format: functional, organism-based
Method in brief: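 Leaf-piece assay on bean at 100 ppm, with compound applied before spore inoculation and two replicates. Each well scored 99 for complete inhibition, 55 for partial and 0 for none; value is the mean score across replicates.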

Phytophthora infestans [6] = experiment: Fungicidal activity against Phytophthora infestans assessed as inhibition of mycelia growth at 200 ppm; format: functional, organism-based
Fusarium graminearum = experiment: Fungicidal activity against Fusarium graminearum assessed as inhibition of mycelia growth at 2 ppm; format: functional, organism-based
Method in brief: (§3)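 Mycelial growth test in 96-well plates: compound incorporated into artificial growth medium at 2 ppm, two replicates per rate. Each well scored 99 for complete, 55 for partial or 0 for no inhibition. Values are the mean across replicates; azoxystrobin and prochloraz used as positive controls.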

Alternaria solani [7] = experiment: Fungicidal activity against Alternaria solani assessed as inhibition of mycelia growth at 2 ppm; format: functional, organism-based; method in brief: as §3
Pythium dissimile = experiment: Fungicidal activity against Pythium dissimile assessed as inhibition of mycelia growth at 2 ppm; format: functional, organism-based; method in brief: as §3
Echinochloa crus-galli [8] = experiment: Herbicidal activity against Echinochloa crus-galli (barnyard grass) at 1.5 kg/ha postemergence treatment measured after 10 days by glasshouse test; format: functional; details: post-emergence, 240 h
Method in brief: (§4)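 Glasshouse pre/postemergence test, each treatment in triplicate. Above-ground fresh weight measured 10 days after treatment. Result expressed as percent inhibition versus control, from 0 (no control) to 100 (complete control); glyphosate used as positive control.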

Brassica napus [9] = experiment: Herbicidal activity against Brassica napus (oilseed rape) at 1.5 kg/ha postemergence treatment measured after 10 days by glasshouse test; format: functional; details: post-emergence, 240 h; method in brief: as §4
Echinochloa crus-galli [10] = experiment: Herbicidal activity against Echinochloa crus-galli (barnyard grass) at 1.5 kg/ha preemergence treatment measured after 10 days by glasshouse test; format: functional; details: pre-emergence, 240 h; method in brief: as §4
Brassica napus [11] = experiment: Herbicidal activity against Brassica napus (oilseed rape) at 1.5 kg/ha preemergence treatment measured after 10 days by glasshouse test; format: functional; details: pre-emergence, 240 h; method in brief: as §4
Alternaria solani [12] = experiment: Fungicidal activity against Alternaria solani assessed as inhibition of disease development in compound treated leaf pieces at 20 ppm relative to untreated control (tomato-preventative); format: functional; method in brief: as §2
Pyrenophora teres [13] = experiment: Fungicidal activity against Pyrenophora teres assessed as inhibition of disease development in compound treated leaf pieces at 20 ppm relative to untreated control (barley-preventative); format: functional; method in brief: as §2
Parastagonospora nodorum [14] = experiment: Fungicidal activity against Phaeosphaeria nodorum assessed as inhibition of disease development in compound treated leaf pieces at 20 ppm relative to untreated control (wheat preventative); format: functional; method in brief: as §2
Puccinia triticina [15] = experiment: Fungicidal activity against Puccinia triticina assessed as inhibition of disease development in compound treated leaf pieces at 20 ppm relative to untreated control (wheat-curative); format: functional; method in brief: as §1
Puccinia triticina [16] = experiment: Fungicidal activity against Puccinia triticina assessed as inhibition of disease development in compound treated leaf pieces at 20 ppm relative to untreated control (wheat-preventative); format: functional; method in brief: as §2
[17] = tested on: Blumeria graminis f. sp. tritici; experiment: Fungicidal activity against Blumeria graminis f. sp. tritici assessed as inhibition of disease development in compound treated leaf pieces at 20 ppm relative to untreated control (wheat-preventative); format: functional
Plasmopara viticola [18] = experiment: Fungicidal activity against Plasmopara viticola assessed as inhibition of disease development in compound treated leaf pieces at 20 ppm relative to untreated control (grapevine-preventative); format: functional; method in brief: as §2
Phytophthora infestans [19] = experiment: Fungicidal activity against Phytophthora infestans assessed as inhibition of disease development in compound treated leaf pieces at 20 ppm relative to untreated control (tomato-preventative); format: functional; method in brief: as §2
Alternaria solani [20] = experiment: Fungicidal activity against Alternaria solani assessed as inhibition of disease development in compound treated leaf pieces at 60 ppm relative to untreated control (tomato-preventative); format: functional; method in brief: as §2
Pyrenophora teres [21] = experiment: Fungicidal activity against Pyrenophora teres assessed as inhibition of disease development in compound treated leaf pieces at 60 ppm relative to untreated control (barley-preventative); format: functional; method in brief: as §2
Parastagonospora nodorum [22] = experiment: Fungicidal activity against Phaeosphaeria nodorum assessed as inhibition of disease development in compound treated leaf pieces at 60 ppm relative to untreated control (wheat preventative); format: functional; method in brief: as §2
Puccinia triticina [23] = experiment: Fungicidal activity against Puccinia triticina assessed as inhibition of disease development in compound treated leaf pieces at 60 ppm relative to untreated control (wheat-curative); format: functional; method in brief: as §1
Puccinia triticina [24] = experiment: Fungicidal activity against Puccinia triticina assessed as inhibition of disease development in compound treated leaf pieces at 60 ppm relative to untreated control (wheat-preventative); format: functional; method in brief: as §2
[25] = tested on: Blumeria graminis f. sp. tritici; experiment: Fungicidal activity against Blumeria graminis f. sp. tritici assessed as inhibition of disease development in compound treated leaf pieces at 60 ppm relative to untreated control (wheat-preventative); format: functional
Plasmopara viticola [26] = experiment: Fungicidal activity against Plasmopara viticola assessed as inhibition of disease development in compound treated leaf pieces at 60 ppm relative to untreated control (grapevine-preventative); format: functional; method in brief: as §2
Phytophthora infestans [27] = experiment: Fungicidal activity against Phytophthora infestans assessed as inhibition of disease development in compound treated leaf pieces at 60 ppm relative to untreated control (tomato-preventative); format: functional; method in brief: as §2
Alternaria solani [28] = experiment: Fungicidal activity against Alternaria solani assessed as inhibition of disease development in compound treated leaf pieces at 200 ppm relative to untreated control (tomato-preventative); format: functional; method in brief: as §2
Pyrenophora teres [29] = experiment: Fungicidal activity against Pyrenophora teres assessed as inhibition of disease development in compound treated leaf pieces at 200 ppm relative to untreated control (barley-preventative); format: functional; method in brief: as §2
Triticum aestivum = experiment: Phytotoxicity against Triticum aestivum (wheat) plant at 200 ppm; format: organism-based; details: in vivo
Heliothis virescens = experiment: Insecticidal activity against Lepidoptera Heliothis virescens (tobacco budworm) assessed as mortality at 1000 ppm by leaf-disk assay; format: functional, organism-based
Method in brief: (§5)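 Leaf-disk assay at 1000 ppm, three replicates. Plates kept 5–9 days in controlled-environment cabinets. Mortality judged against untreated wells: 99 for significant mortality, 0 otherwise. Values are the mean of three; thiamethoxam and indoxacarb used as positive controls.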

Aphididae = experiment: Insecticidal activity against Aphididae (aphids) assessed as mortality at 1000 ppm by leaf-disk assay; format: functional, organism-based; method in brief: as §5

CSc1nc(NCc2cc(-c3ccccc3)no2)nc(NC(C)C)n1
inhibition at 200 ppm (Puccinia triticina [1]): 100%
inhibition at 200 ppm (Puccinia triticina [2]): 100%
inhibition at 200 ppm [3]: 70%
inhibition at 200 ppm (Plasmopara viticola [4]): 0%
inhibition at 200 ppm (Phytophthora infestans [5]): 0%
inhibition (Uromyces viciae-fabae): Active
inhibition (Phytophthora infestans [6]): inactive
inhibition (Fusarium graminearum): inactive
inhibition (Alternaria solani [7]): inactive
inhibition (Pythium dissimile): inactive
inhibition at 1500 g/ha (Echinochloa crus-galli [8]): 14.3%
inhibition at 1500 g/ha (Brassica napus [9]): 100%
inhibition at 1500 g/ha (Echinochloa crus-galli [10]): 37.6%
inhibition at 1500 g/ha (Brassica napus [11]): 33.1%
inhibition at 20 ppm (Alternaria solani [12]): 0%
inhibition at 20 ppm (Pyrenophora teres [13]): 0%
inhibition at 20 ppm (Parastagonospora nodorum [14]): 0%
inhibition at 20 ppm (Puccinia triticina [15]): 70%
inhibition at 20 ppm (Puccinia triticina [16]): 0%
inhibition at 20 ppm [17]: 0%
inhibition at 20 ppm (Plasmopara viticola [18]): 0%
inhibition at 20 ppm (Phytophthora infestans [19]): 0%
inhibition at 60 ppm (Alternaria solani [20]): 0%
inhibition at 60 ppm (Pyrenophora teres [21]): 0%
inhibition at 60 ppm (Parastagonospora nodorum [22]): 70%
inhibition at 60 ppm (Puccinia triticina [23]): 100%
inhibition at 60 ppm (Puccinia triticina [24]): 70%
inhibition at 60 ppm [25]: 70%
inhibition at 60 ppm (Plasmopara viticola [26]): 0%
inhibition at 60 ppm (Phytophthora infestans [27]): 0%
inhibition at 200 ppm (Alternaria solani [28]): 0%
inhibition at 200 ppm (Pyrenophora teres [29]): 0%
Activity (Triticum aestivum): Toxic
mortality (Heliothis virescens): inactive
mortality (Aphididae): inactive
